According to ChEMBL document CHEMBL1123489, “Antineoplastic activity of 3'-(chloroethyl)nitrosourea analogues of 2'-deoxyuridine and 2'-deoxy-5-fluorouridine” (J Med Chem, 1986):

Legend:
L1210 [1] = test: Compound was tested in vitro for cytotoxicity against L1210 leukemia cells in tumor bearing mice.; format: functional; conditions: Mus musculus, read-out: ED50 (the source's name)
Outline: (§1)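 Mouse L1210 cells grown in suspension in Fischer's medium with 10% horse serum, 37 °C, 5% CO2. Exponential-phase cells at 2 × 10⁴ cells/mL exposed to compound. Cell number counted against drug-free control after 24, 48 and 72 h. ED50 (concentration inhibiting growth by 50%) estimated from dose-response curves from replicate independent experiments.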

L1210 [2] = test: Compound was tested in vitro for carbomoylating activity against L1210 leukemia cells in tumor bearing mice; format: functional, Mus musculus
Outline: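 Extent of carbamoylation of 5'-amino-5'-deoxythymidine measured after incubation with nitrosourea for 6 h at 37 °C in phosphate-buffered saline. Activity expressed relative to BCNU (set at 1.00). Three determinations per compound.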

[3] = Half-life, determined by incubation at 37 degree celsius in PBS (pH 7.4)
L1210 [4] = test: Compound was tested in vitro for alkylating activity against L1210 leukemia cells in tumor bearing mice; format: functional, Mus musculus
Outline: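 4-(4-Nitrobenzyl)pyridine alkylation measured after 120 min at 37 °C, pH 6.4. Activity expressed relative to BCNU (set at 1.00). Three determinations per compound.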

L1210 [5] = test: Effect on the survival time of mice bearing L1210 leukemia at a dose of 80 mg/kg; format: functional, Mus musculus
Outline: (§2)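 L1210 ascites cells from 7-day growths in donor CDF1 female mice were diluted in isotonic saline, and about 10^5 cells were injected i.p. Drug was given as one i.p. injection in isotonic saline, 24 h after implantation. Groups held five or six weight-matched mice, with saline vehicle controls. T/C × 100 = treated/control survival time in dying animals; >60-day survivors counted.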

L1210 [6] = test: Effect on the survival time of mice bearing L1210 leukemia at a dose of 20 mg/kg; format: functional, Mus musculus; outline: as §2
L1210 [7] = test: Effect on the maximum weight loss of mice bearing L1210 leukemia at a dose of 80 mg/kg on days 11; format: functional, Mus musculus
L1210 [8] = test: Effect on the survival time of mice bearing L1210 leukemia at a dose of 20 mg/kg on 30th day; format: functional, Mus musculus
L1210 [9] = test: Effect on the maximum weight loss of mice bearing L1210 leukemia at a dose of 20 mg/kg; conditions: Mus musculus
L1210 [10] = test: Effect on the maximum weight loss of mice bearing L1210 leukemia at a dose of 40 mg/kg on days 6-8
L1210 [11] = test: Effect on the survival time of mice bearing L1210 leukemia at a dose of 80 mg/kg on 30th day; format: functional, Mus musculus
L1210 [12] = test: Effect on the survival time of mice bearing L1210 leukemia at a dose of 40 mg/kg; format: functional, Mus musculus; outline: as §2
L1210 [13] = test: Effect on the survival time of mice bearing L1210 leukemia at a dose of 40 mg/kg on 30th day; format: functional, Mus musculus
L1210 [14] = test: Compound was tested in vitro for cytotoxicity against L1210 leukemia cells in tumor bearing mice; format: functional; conditions: Mus musculus, read-out: ED50 (the source's name); outline: as §1
L1210 [15] = test: Effect on the maximum weight loss of mice bearing L1210 leukemia at a dose of 40 mg/kg on days 5-8
L1210 [16] = test: Effect on the maximum weight loss of mice bearing L1210 leukemia at a dose of 80 mg/kg on days 9; format: functional, Mus musculus

Cc1cn([C@H]2C[C@H](N)[C@@H](CO)O2)c(=O)[nH]c1=O [3-AMINO- 3-DEOXYTHYMIDINE]
EC50 (L1210 [1]): 0.8 µM

NC1CC(n2cc(F)c(=O)[nH]c2=O)OC1CO (stereo not given)
EC50 (L1210 [1]): 15 µM

Cc1cn(C2CC(NC(=O)N(CCCl)N=O)C(CO)O2)c(=O)[nH]c1=O (stereo not given)
EC50 (L1210 [1]): 1.5 µM | Activity (L1210 [2]): 0.85 | half-life [3]: 37.3 min | Activity (L1210 [4]): 2

O=NN(CCCl)C(=O)N[C@@H]1CC(n2ccc(=O)[nH]c2=O)O[C@@H]1CO (stereo not given in full)
Average survival days (L1210 [5]): 8.3 | Body weight (L1210 [5]): 19.5 g | T/C (L1210 [5]): 99% | Weight change (L1210 [5]): 13% | Average survival days (L1210 [6]): 20.4 | Body weight (L1210 [6]): 18.8 g | T/C (L1210 [6]): 243% | Weight change (L1210 [6]): 9% | Max weight loss (L1210 [7]): 21% | Body weight (L1210 [8]): 22 g | Max weight loss (L1210 [9]): None | Activity (L1210 [2]): 0.85 | half-life [3]: 27.3 min | Activity (L1210 [4]): 1.65 | Max weight loss (L1210 [10]): 2% | Body weight (L1210 [11]): 20.8 g | Average survival days (L1210 [12]): 31 | Body weight (L1210 [12]): 19 g | T/C (L1210 [12]): 369% | Weight change (L1210 [12]): 5% | Body weight (L1210 [13]): 22.1 g | EC50 (L1210 [14]): 12.5 µM

O=NN(CCCl)C(=O)NCCCl [CARMUSTINE]
EC50 (L1210 [1]): 4 µM | Activity (L1210 [2]): 1 | half-life [3]: 50 min | Activity (L1210 [4]): 1

O=NN(CCCl)C(=O)N[C@@H]1CC(n2cc(F)c(=O)[nH]c2=O)O[C@@H]1CO (stereo not given in full)
Average survival days (L1210 [5]): 9 | Body weight (L1210 [5]): 20.5 g | T/C (L1210 [5]): 107% | Weight change (L1210 [5]): 4% | Average survival days (L1210 [6]): 18.7 | Body weight (L1210 [6]): 26.1 g | T/C (L1210 [6]): 223% | Weight change (L1210 [6]): 4% | EC50 (L1210 [1]): 2.5 µM | Body weight (L1210 [8]): 22 g | Max weight loss (L1210 [9]): None | Activity (L1210 [2]): 0.77 | half-life [3]: 36.1 min | Max weight loss (L1210 [15]): 3% | Max weight loss (L1210 [16]): 14% | Activity (L1210 [4]): 1.78 | Body weight (L1210 [11]): 21.3 g | Average survival days (L1210 [12]): 14 | Body weight (L1210 [12]): 19.5 g | T/C (L1210 [12]): 167% | Weight change (L1210 [12]): 5% | Body weight (L1210 [13]): 22.1 g

N[C@H]1C[C@H](n2ccc(=O)[nH]c2=O)O[C@@H]1CO
EC50 (L1210 [1]): 18 µM
